Measurements reported in ChEMBL document CHEMBL1148399, “Total synthesis and antitubulin activity of c10 analogues of cryptophycin-24” (2004).

Key:
Type in all cases: functional
[1] = target: Tubulin alpha chain (Sus scrofa) (UniProt P02550); test: In vitro effective concentration required to reduce the amount of microtubules assembly by tubulin assay
Procedure, shortened: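 Tubulin at 1.5 mg/mL was incubated with varying compound concentrations for 15 min at 37 °C in PEM buffer, pH 6.9 (0.1 M PIPES, 1 mM EGTA, 1 mM MgSO4), with 0.5 mM GTP and 8% DMSO. Microtubules were pelleted by centrifugation for 4 min at 37 °C and 50 000 rpm. Supernatant protein was measured by Bradford, and pellet protein derived from it. ED50 is the concentration reducing microtubules by 50%.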

NCI/ADR-RES = test: In vitro cytotoxicity against human MCF-7/Adr breast cancer cell line; conditions: read-out: ED50 (the source's name)
Procedure, shortened: (§1)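 About 2000 cells/well plated in Dulbecco's MEM/F12 with 10% fetal calf serum. At 24 h the medium was replaced with fresh medium holding varying compound concentrations. After 72 h, proliferation was read by sulforhodamine B staining. ED50 is the concentration reducing cell proliferation by 50%.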

MCF7 = test: In vitro cytotoxicity against human MCF-7 cell line; conditions: read-out: ED50 (the source's name); procedure, shortened: as §1
KB = test: In vitro cytotoxicity against human KB cancer cell line; conditions: read-out: ED50 (the source's name)
CCRF-CEM = test: In vitro cytotoxicity against human CEM cell line; conditions: read-out: ED50 (the source's name)

Chain of Tubulin alpha chain (Sus scrofa) (P02550 whole entry, looked up): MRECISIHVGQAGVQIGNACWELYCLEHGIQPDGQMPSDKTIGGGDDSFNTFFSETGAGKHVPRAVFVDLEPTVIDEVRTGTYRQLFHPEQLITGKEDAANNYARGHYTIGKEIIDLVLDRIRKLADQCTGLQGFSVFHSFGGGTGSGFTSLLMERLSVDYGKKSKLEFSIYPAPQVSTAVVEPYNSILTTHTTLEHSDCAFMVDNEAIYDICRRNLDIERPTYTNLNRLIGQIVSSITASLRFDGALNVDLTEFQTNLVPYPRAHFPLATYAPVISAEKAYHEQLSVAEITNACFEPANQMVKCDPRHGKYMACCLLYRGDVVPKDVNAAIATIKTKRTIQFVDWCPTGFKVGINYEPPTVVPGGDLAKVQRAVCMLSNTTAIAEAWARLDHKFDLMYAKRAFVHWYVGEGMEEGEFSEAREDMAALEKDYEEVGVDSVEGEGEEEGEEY

Structure (SMILES)	ED50 [1]	EC50 (NCI/ADR-RES)	EC50 (MCF7)	EC50 (KB)	EC50 (CCRF-CEM)
CC(C)C[C@@H]1OC(=O)CCNC(=O)[C@@H](Cc2ccc(Cl)cc2)NC(=O)/C=C/C[C@@H]([C@H](C)[C@H]2O[C@@H]2c2ccccc2)OC1=O	12500 nM	0.66 nM	0.12 nM		
CC(C)C[C@@H]1OC(=O)CCNC(=O)[C@@H](Cc2ccc(Cl)c(Cl)c2)NC(=O)/C=C/C[C@@H]([C@H](C)[C@H]2O[C@@H]2c2ccccc2)OC1=O	12600 nM	3.4 nM	0.08 nM		
CC(C)C[C@@H]1OC(=O)CCNC(=O)[C@@H](Cc2ccccc2)NC(=O)/C=C/C[C@@H]([C@H](C)[C@H]2O[C@@H]2c2ccccc2)OC1=O	13100 nM	1.57 nM	0.34 nM		
COc1ccc(C[C@H]2NC(=O)/C=C/C[C@@H]([C@H](C)[C@H]3O[C@@H]3c3ccccc3)OC(=O)[C@H](CC(C)C)OC(=O)CCNC2=O)cc1 [ARENASTATIN A]	15800 nM	0.25 nM	0.13 nM	0.005 nM	0.183 nM
COc1ccc(C[C@H]2NC(=O)/C=C/C[C@@H]([C@H](C)[C@H]3O[C@@H]3c3ccccc3)OC(=O)[C@H](CC(C)C)OC(=O)[C@H](C)CNC2=O)cc1Cl [CRYPTOPHYCIN A]	3400 nM	0.018 nM	0.009 nM		
CC(C)C[C@@H]1OC(=O)CCNC(=O)[C@@H](Cc2cccc(Cl)c2)NC(=O)/C=C/C[C@@H]([C@H](C)[C@H]2O[C@@H]2c2ccccc2)OC1=O	7200 nM	0.58 nM	0.05 nM		
